Measured values published in ChEMBL document CHEMBL1122485, “Antibacterially active substituted anilides of carboxylic and sulfonic acids” (1983).
≈ marks a conversion by molar mass, not a printed value.

What was measured:
[1] = test system: Staphylococcus aureus; test: Bacteriostatic activity against Staphylococcus aureus ATCC 6538 at 10 ppm concentration; + =Positive; type: functional, organism-based
In short: (§1)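 S. aureus was inoculated at 10⁷/mL into 10 mL nutrient broth with 10 ppm compound. Those tubes were centrifuged (10000g, 10 min), resuspended in sterile diluent and streaked onto nutrient agar. Colonies after 48 h at 30 °C meant bacteriostatic; none meant bactericidal.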

[2] = test system: Staphylococcus aureus; test: Minimum inhibitory concentration against staphylococcus aureus ATCC 6538; type: functional
In short: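 Agar dilution: 1% stocks in 95% ethanol or water, serially diluted into nutrient agar (pH 6.8) to 1000, 100, 10 and 1 ppm. Plates were dried 30 min at 37 °C and spotted with ten drops of 24-h nutrient broth culture. Incubation was 48 h at 37 °C, in duplicate, with hexachlorophene as standard. MIC was the lowest level with no growth of any inoculum on either dish.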

[3] = test system: Staphylococcus aureus; test: Bactericidal activity against Staphylococcus aureus ATCC 6538 at 10 ppm concentration; - = Negative; type: functional, organism-based; in short: as §1
[4] = test system: Lactiplantibacillus plantarum; test: Activity at 10 ppm against Lactobacillus plantarum; x=Effective; type: functional, organism-based
In short: (§2)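 Gram-positive panel on nutrient agar containing compound at 10, 1.0 and 0.1 ppm, duplicate plates. Six 15-µL drops per species, each holding 10⁷ vegetative cells (10⁶ for L. plantarum). Hexachlorophene and no-compound plates were run alongside. Plates were incubated 5 days at 30 °C and scored for growth. MIC was taken as the lowest level with no colonies on either plate.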

[5] = test system: Staphylococcus aureus; test: Activity at 10 ppm against Staphylococcus aureus ATCC 6538; x=Effective; type: functional, organism-based
[6] = test system: Staphylococcus aureus; test: Bacteriostatic activity against Staphylococcus aureus ATCC 6538 at 10 ppm concentration; - = Negative; type: functional, organism-based; in short: as §1
[7] = test system: Enterococcus faecalis; test: Activity at 10 ppm against Streptococcus faecalis; x=Effective; type: functional, organism-based; in short: as §2
[8] = test system: Staphylococcus aureus; test: Bactericidal activity against Staphylococcus aureus ATCC 6538 at 10 ppm concentration; + =Positive; type: functional, organism-based; in short: as §1
[9] = test system: Staphylococcus aureus; test: Bactericidal activity against Staphylococcus aureus ATCC 6538 at >10 ppm concentration; - = Negative; type: functional, organism-based
[10] = test system: Staphylococcus aureus; test: Bacteriostatic activity against Staphylococcus aureus ATCC 6538 at >10 ppm concentration; - = Negative; type: functional, organism-based
[11] = test system: Bacillus cereus; test: Activity at 10 ppm against Bacillus cereus NRRL 3711;* = Effective; type: functional, organism-based; in short: as §2
[12] = test system: Staphylococcus aureus; test: Activity at 10 ppm against Staphylococcus aureus ATCC 6538;* = Effective; type: functional, organism-based
[13] = test system: Lactiplantibacillus plantarum; test: Activity at 10 ppm against Lactobacillus plantarum;* = Effective; type: functional, organism-based; in short: as §2
[14] = test system: Bacillus cereus; test: Activity at 10 ppm against Bacillus cereus NRRL 3711; d=A few resistant colonies grew; type: functional, organism-based; in short: as §2
[15] = test system: Bacillus cereus; test: Activity at 10 ppm against Bacillus cereus NRRL 3711; x=Effective; type: functional, organism-based; in short: as §2
[16] = test system: Staphylococcus aureus; test: Activity at 1 ppm against Staphylococcus aureus ATCC 6538; x=Effective; type: functional, organism-based
[17] = test system: Staphylococcus aureus; test: Bacteriostatic activity against Staphylococcus aureus ATCC 6538 at 1 ppm concentration; + =Positive; type: functional, organism-based
[18] = test system: Lactiplantibacillus plantarum; test: Activity at 1 ppm against Lactobacillus plantarum; x=Effective; type: functional, organism-based; in short: as §2
[19] = test system: Enterococcus faecalis; test: Activity at 1 ppm against Streptococcus faecalis; x=Effective; type: functional, organism-based; in short: as §2
[20] = test system: Staphylococcus aureus; test: Bactericidal activity against Staphylococcus aureus ATCC 6538 at 1 ppm concentration; + =Positive; type: functional, organism-based
[21] = test system: Bacillus cereus; test: Activity at 1 ppm against Bacillus cereus NRRL 3711; x=Effective; type: functional, organism-based; in short: as §2
[22] = test system: Staphylococcus aureus; test: Bactericidal activity against Staphylococcus aureus ATCC 6538 at 1 ppm concentration; - = Negative; type: functional, organism-based
[23] = test system: Enterococcus faecalis; test: Activity against Streptococcus faecalis; xe=S. faecalis was inhibited at 10 p.p.m. but not at 1 ppm; type: functional, organism-based; in short: as §2
[24] = test system: Staphylococcus aureus; test: Bactericidal activity against Staphylococcus aureus ATCC 6538 at 10 ppm concentration; -=Negative; type: functional, organism-based; in short: as §1
[25] = test system: Staphylococcus aureus; test: Bacteriostatic activity against Staphylococcus aureus ATCC 6538 at 10 ppm concentration; x=Effective; type: functional, organism-based; in short: as §1

C=C(CCCCCC)C(=O)Nc1cc(Cl)cc(Cl)c1
Activity [1]: Negative | MIC [2]: 1 µg/mL (≈ 3.33 µM) | Activity [3]: Negative | Activity [4]: Concentration effective | Activity [5]: Concentration effective

CCCc1ccc(S(=O)(=O)Nc2ccc(Cl)c(Cl)c2)cc1
Activity [6]: Negative | MIC [2]: 1 µg/mL (≈ 2.9 µM) | Activity [7]: Concentration effective | Activity [4]: Concentration effective | Activity [8]: Negative

CCCCCCCCC(=O)Nc1cc(Cl)ccc1O
Activity [9]: Negative | MIC [2]: 1 µg/mL (≈ 3.52 µM) | Activity [10]: Negative

CCCCCCCC(=O)Nc1cc(Cl)cc(Cl)c1
Activity [11]: Concentration effective | Activity [1]: Negative | MIC [2]: 1 µg/mL (≈ 3.47 µM) | Activity [12]: Concentration effective | Activity [13]: Concentration effective | Activity [3]: Negative

O=[N+]([O-])c1cc(NS(=O)(=O)c2ccc(Cl)c(Cl)c2)ccc1Cl
Activity [1]: Negative | MIC [2]: 1 µg/mL (≈ 2.62 µM) | Activity [7]: Concentration effective | Activity [3]: Negative | Activity [4]: Concentration effective

CCCCc1ccc(S(=O)(=O)Nc2ccc(Cl)c([N+](=O)[O-])c2)cc1
Activity [6]: Negative | MIC [2]: 1 µg/mL (≈ 2.71 µM) | Activity [7]: Concentration effective | Activity [3]: Negative | Activity [4]: Concentration effective

CCCCCCC(=O)Nc1cc(Cl)cc(Cl)c1
Activity [1]: Negative | MIC [2]: 1 µg/mL (≈ 3.65 µM) | Activity [3]: Negative | Activity [4]: Concentration effective | Activity [5]: Concentration effective

C=C(CCCCC)C(=O)Nc1cc(Cl)cc(Cl)c1
Activity [1]: Negative | MIC [2]: 1 µg/mL (≈ 3.49 µM) | Activity [14]: A few resistant colonies grew | Activity [3]: Negative | Activity [4]: Concentration effective | Activity [5]: Concentration effective

O=S(=O)(Nc1ccc(Cl)c(Cl)c1)c1ccc(Cl)c(Cl)c1
Activity [1]: Negative | MIC [2]: 1 µg/mL (≈ 2.69 µM) | Activity [7]: Concentration effective | Activity [15]: Concentration effective | Activity [3]: Negative | Activity [4]: Concentration effective | Activity [5]: Concentration effective

CCCCCCCC(=O)Nc1cc([N+](=O)[O-])ccc1O
Activity ([1]; Bacteria): Negative | MIC [2]: 1 µg/mL (≈ 3.57 µM) | Activity [7]: Concentration effective | Activity [15]: Concentration effective | Activity [3]: Negative | Activity [4]: Concentration effective | Activity [5]: Concentration effective

C=C(CCCCCCCC)C(=O)Nc1cc([N+](=O)[O-])ccc1O
Activity [16]: Concentration effective | MIC [2]: 1 µg/mL (≈ 3.12 µM) | Activity [17]: Positive | Activity [18]: Concentration effective | Activity [19]: Concentration effective | Activity [20]: Positive | Activity [21]: Concentration effective

C=C(CCCCCCC)C(=O)Nc1cc([N+](=O)[O-])ccc1O
Activity [22]: Negative | Activity [16]: Concentration effective | MIC [2]: 1 µg/mL (≈ 3.26 µM) | Activity [23]: Inhibited at 10ppm but not at 1ppm | Activity [17]: Negative | Activity [18]: Concentration effective | Activity [21]: Concentration effective

CCCCCCCCC(=O)Nc1ccc(Cl)c([N+](=O)[O-])c1
Activity [1]: Negative | MIC [2]: 1 µg/mL (≈ 3.2 µM) | Activity [14]: A few resistant colonies grew | Activity [3]: Negative | Activity [4]: Concentration effective

CCCCCCCC(=O)Nc1ccc(Cl)c(Cl)c1
Activity [1]: Negative | MIC [2]: 1 µg/mL (≈ 3.47 µM) | Activity [14]: A few resistant colonies grew | Activity [24]: Negative | Activity [4]: Concentration effective | Activity [5]: Concentration effective

CCCCc1ccc(S(=O)(=O)Nc2cc([N+](=O)[O-])ccc2O)cc1
Activity [1]: Negative | MIC [2]: 10 µg/mL (≈ 28.5 µM) | Activity [15]: Concentration effective | Activity [3]: Negative | Activity [4]: Concentration effective | Activity [5]: Concentration effective

CCCCCCCCCC(=O)Nc1cc([N+](=O)[O-])ccc1O
Activity [1]: Negative | MIC [2]: 1 µg/mL (≈ 3.24 µM) | Activity [3]: Negative | Activity [25]: Concentration effective

CCc1ccc(C(=O)Nc2ccc(Cl)c(Cl)c2)cc1
MIC [2]: > 1000 µg/mL

CCC(C(=O)Nc1cc(Cl)ccc1O)c1ccccc1 (stereo not drawn)
MIC [2]: 10 µg/mL (≈ 34.5 µM)

CCCCCC(=O)Nc1ccc(Cl)c([N+](=O)[O-])c1
MIC [2]: 10 µg/mL (≈ 36.9 µM)

CCC(C)c1ccc(S(=O)(=O)Nc2ccc(Cl)c(Cl)c2)cc1 (stereo not drawn)
MIC [2]: 10 µg/mL (≈ 27.9 µM)

CCCc1ccc(S(=O)(=O)N(Cc2ccc(Cl)cc2)c2ccc(Cl)c(Cl)c2)cc1
MIC [2]: > 1000 µg/mL

CCCc1ccc(S(=O)(=O)Nc2cc(Cl)ccc2O)cc1
Activity [1]: Negative | MIC [2]: 1 µg/mL (≈ 3.07 µM) | Activity [7]: Concentration effective | Activity [15]: Concentration effective | Activity [3]: Negative | Activity [4]: Concentration effective | Activity [5]: Concentration effective

CCCCCC(=O)Nc1cc(Cl)ccc1O
MIC [2]: 10 µg/mL (≈ 41.4 µM)

Cc1ccc(S(=O)(=O)Nc2ccc(Cl)c(Cl)c2)cc1
MIC [2]: 10 µg/mL (≈ 31.6 µM)

O=C(O)CCCCCCC(=O)Nc1ccc(Cl)c([N+](=O)[O-])c1
MIC [2]: 100 µg/mL (≈ 304 µM)

O=C(O)CCC(=O)Nc1c(Cl)cccc1Cl
MIC [2]: > 1000 µg/mL

C=C(CCCCCCCC)C(=O)Nc1ccc(Cl)c(Cl)c1
MIC [2]: 1 µg/mL (≈ 3.05 µM)

C=C(CCCCCC)C(=O)Nc1cc([N+](=O)[O-])ccc1O
Activity [1]: Negative | MIC [2]: 1 µg/mL (≈ 3.42 µM) | Activity [7]: Concentration effective | Activity [15]: Concentration effective | Activity [3]: Negative | Activity [4]: Concentration effective | Activity [5]: Concentration effective

COC(=O)CCC(=O)Nc1c(Cl)cccc1Cl
MIC [2]: 1000 µg/mL (≈ 3620 µM)

COC(=O)CCCCCCCC(=O)Nc1ccc(Cl)c(Cl)c1
MIC [2]: 1 µg/mL (≈ 2.89 µM)

O=C(CCc1ccccc1)Nc1ccc(Cl)c(Cl)c1
MIC [2]: 1 µg/mL (≈ 3.4 µM)

CCCCCCCC(=O)Nc1ccc(Cl)c([N+](=O)[O-])c1
Activity [6]: Negative | MIC [2]: 1 µg/mL (≈ 3.35 µM) | Activity [15]: Concentration effective | Activity [3]: Negative | Activity [4]: Concentration effective

COC(=O)CCCCC(=O)Nc1ccc(Cl)c([N+](=O)[O-])c1
MIC [2]: 100 µg/mL (≈ 318 µM)

CCCCc1ccc(S(=O)(=O)Nc2cc(Cl)ccc2O)cc1
MIC [2]: 10 µg/mL (≈ 29.4 µM)
